In ChEMBL document CHEMBL4118253, “Expedient synthesis and biological evaluation of alkenyl acyclic nucleoside phosphonate prodrugs” (Bioorg Med Chem, 2018):

Legend:
Human alphaherpesvirus 1 [1] = test: Antiviral activity against Herpes simplex virus 1 KOS infected in HEL cells assessed as inhibition of virus-induced cytopathicity; format: functional, organism-based; details: Human alphaherpesvirus 1, KOS
Human alphaherpesvirus 2 = test: Antiviral activity against Herpes simplex virus 2 G infected in HEL cells assessed as inhibition of virus-induced cytopathicity; format: functional, organism-based; details: Human alphaherpesvirus 2, strain G
Human alphaherpesvirus 1 [2] = test: Antiviral activity against acyclovir-resistant thymidine kinase deficient Herpes simplex virus 1 KOS infected in HEL cells assessed as inhibition of virus-induced cytopathicity; format: functional, organism-based; details: Human alphaherpesvirus 1, KOS
Vaccinia virus = test: Antiviral activity against Vaccinia virus infected in HEL cells assessed as inhibition of virus-induced cytopathicity; format: functional, organism-based; details: Orthopoxvirus vaccinia
Human adenovirus 2 = test: Antiviral activity against Adenovirus 2 infected in HEL cells assessed as inhibition of virus-induced cytopathicity; format: functional, organism-based; details: Human mastadenovirus C
Human coronavirus 229E = test: Antiviral activity against Human coronavirus 229E infected in HEL cells assessed as inhibition of virus-induced cytopathicity; format: functional, organism-based
Human respirovirus 3 = test: Antiviral activity against Parainfluenza virus 3 infected in human HeLa cells assessed as inhibition of virus-induced cytopathicity; format: functional, organism-based; details: Human respirovirus 3, HeLa
[3] = tested on: Mammalian orthoreovirus 1; test: Antiviral activity against Reovirus-1 infected in human HeLa cells assessed as inhibition of virus-induced cytopathicity; format: functional, organism-based; details: Mammalian orthoreovirus 1, HeLa
[4] = tested on: Vesicular stomatitis virus; test: Antiviral activity against Vesicular stomatitis virus infected in human HeLa cells assessed as inhibition of virus-induced cytopathicity; format: functional, organism-based
[5] = tested on: Respiratory syncytial virus; test: Antiviral activity against Respiratory syncytial virus infected in human HeLa cells assessed as inhibition of virus-induced cytopathicity; format: functional, organism-based
Influenza A virus [6] = test: Antiviral activity against Influenza A virus H1N1 infected in MDCK cells assessed as inhibition of virus-induced cytopathicity by MTS assay; format: functional, organism-based
Influenza A virus H3N2 [7] = test: Antiviral activity against Influenza A virus H3N2 infected in MDCK cells assessed as inhibition of virus-induced cytopathicity by MTS assay; format: functional, organism-based
Influenza B virus [8] = test: Antiviral activity against Influenza B virus infected in MDCK cells assessed as inhibition of virus-induced cytopathicity by MTS assay; format: functional, organism-based
Human alphaherpesvirus 3 [9] = test: Antiviral activity against thymidine kinase expressing Varicella-Zoster virus infected in HEL cells assessed as reduction in virus plaque formation; format: functional, organism-based; details: Human alphaherpesvirus 3, HEL
Human alphaherpesvirus 3 [10] = test: Antiviral activity against thymidine kinase deficient Varicella-Zoster virus infected in HEL cells assessed as reduction in virus plaque formation; format: functional, organism-based; details: Human alphaherpesvirus 3, HEL
Human betaherpesvirus 5 [11] = test: Antiviral activity against Human cytomegalovirus AD169 infected in HEL cells assessed as inhibition of virus-induced cytopathicity; format: functional, organism-based; details: Human betaherpesvirus 5, AD169, HEL
Human betaherpesvirus 5 [12] = test: Antiviral activity against Human cytomegalovirus Davis infected in HEL cells assessed as inhibition of virus-induced cytopathicity; format: functional, organism-based; details: Human betaherpesvirus 5, Davis
[13] = Cytotoxicity against HEL cells assessed as alteration of cell morphology by microscopic analysis; format: cell-based; details: human
Summary of the method: (§1)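 The value is the minimal cytotoxic concentration (MCC), the lowest concentration that causes a microscopically visible change in cell morphology. It was read in the same HEL or Vero cell cultures used for the antiviral tests.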

Sindbis virus = test: Antiviral activity against Sindbis Virus infected in African green monkey Vero cells assessed as inhibition of virus-induced cytopathicity; format: functional, organism-based
Coxsackievirus B4 = test: Antiviral activity against Coxsackie virus B4 infected in African green monkey Vero cells assessed as inhibition of virus-induced cytopathicity; format: functional, organism-based; details: Enterovirus B
Punta Toro virus = test: Antiviral activity against Punta Toro virus infected in African green monkey Vero cells assessed as inhibition of virus-induced cytopathicity; format: functional, organism-based
Yellow fever virus = test: Antiviral activity against Yellow fever virus infected in African green monkey Vero cells assessed as inhibition of virus-induced cytopathicity; format: functional, organism-based
[14] = Cytotoxicity against African green monkey Vero cells assessed as alteration of cell morphology by microscopic analysis; format: cell-based; details: chlorocebus sabaeus; summary of the method: as §1
[15] = Cytotoxicity against human HeLa cells assessed as alteration of cell morphology by microscopic analysis; format: cell-based
[16] = Cytotoxicity against MDCK cells assessed as alteration of cell morphology by microscopic analysis; format: cell-based, Canis lupus familiaris; details: dog
Influenza A virus [17] = test: Antiviral activity against Influenza A virus H1N1 infected in MDCK cells assessed as inhibition of virus-induced visual cytopathicity; format: functional, organism-based
Influenza A virus H3N2 [18] = test: Antiviral activity against Influenza A virus H3N2 infected in MDCK cells assessed as inhibition of virus-induced visual cytopathicity; format: functional, organism-based
Influenza B virus [19] = test: Antiviral activity against Influenza B virus infected in MDCK cells assessed as inhibition of virus-induced visual cytopathicity; format: functional, organism-based

SMILES	EC50 (Human alphaherpesvirus 1 [1])	EC50 (Human alphaherpesvirus 2)	EC50 (Human alphaherpesvirus 1 [2])	EC50 (Vaccinia virus)	EC50 (Human adenovirus 2)	EC50 (Human coronavirus 229E)	EC50 (Human respirovirus 3)	EC50 [3]	EC50 [4]	EC50 [5]	EC50 (Influenza A virus [6])	EC50 (Influenza A virus H3N2 [7])	EC50 (Influenza B virus [8])	EC50 (Human alphaherpesvirus 3 [10])	EC50 (Human betaherpesvirus 5 [12])	MCC [13]	EC50 (Sindbis virus)	EC50 (Coxsackievirus B4)	EC50 (Punta Toro virus)	EC50 (Yellow fever virus)	also measured
C/C(=C\CP(=O)(N[C@@H](C)C(=O)OCc1ccccc1)Oc1cccc2ccccc12)Cn1cc(C)c(=O)[nH]c1=O (stereo not given in full)	> 100 µM	> 100 µM	> 100 µM	> 100 µM	> 100 µM	> 100 µM	> 100 µM	> 100 µM	> 100 µM	> 100 µM	> 100 µM	> 100 µM	> 100 µM	55.3 µM	> 100 µM	> 100 µM	> 100 µM	> 100 µM	> 100 µM	> 100 µM	EC50 (Human alphaherpesvirus 3 [9]): 34.2 µM; EC50 (Human betaherpesvirus 5 [11]): > 100 µM; MCC [14]: > 100 µM; MCC [15]: > 100 µM; MCC [16]: > 100 µM; EC50 (Influenza A virus [17]): > 100 µM; EC50 (Influenza A virus H3N2 [18]): > 100 µM; EC50 (Influenza B virus [19]): > 100 µM
C/C(=C\CP(=O)(N[C@@H](C)C(=O)OCc1ccccc1)Oc1ccccc1)Cn1cc(C)c(=O)[nH]c1=O (stereo not given in full)	> 100 µM	> 100 µM	> 100 µM	> 100 µM	> 100 µM	> 100 µM	> 100 µM	> 100 µM	> 100 µM	> 100 µM	> 100 µM	> 100 µM	> 100 µM	46.7 µM	> 100 µM	> 100 µM	> 100 µM	> 100 µM	> 100 µM	> 100 µM	EC50 (Human alphaherpesvirus 3 [9]): 55.7 µM; EC50 (Human betaherpesvirus 5 [11]): > 100 µM; MCC [14]: > 100 µM; MCC [15]: > 100 µM; MCC [16]: > 100 µM; EC50 (Influenza A virus [17]): > 100 µM; EC50 (Influenza A virus H3N2 [18]): > 100 µM; EC50 (Influenza B virus [19]): > 100 µM
C/C(=C\CP(=O)(N[C@@H](C)C(=O)OC(C)C)Oc1cccc2ccccc12)Cn1cc(C)c(=O)[nH]c1=O (stereo not given in full)	> 100 µM	> 100 µM	> 100 µM	> 100 µM	> 100 µM	> 100 µM	> 100 µM	> 100 µM	> 100 µM	> 100 µM	> 100 µM	> 100 µM	> 100 µM	> 100 µM	> 100 µM	> 100 µM	> 100 µM	> 100 µM	> 100 µM	> 100 µM	EC50 (Human betaherpesvirus 5 [11]): > 100 µM; MCC [14]: ≥ 20 µM; MCC [15]: ≥ 20 µM; MCC [16]: > 100 µM; EC50 (Influenza A virus [17]): > 100 µM; EC50 (Influenza A virus H3N2 [18]): > 100 µM; EC50 (Influenza B virus [19]): > 100 µM
C/C(=C/CP(=O)(N[C@@H](C)C(=O)OC(C)C)Oc1cccc2c1CCCC2)Cn1cc(C)c(=O)[nH]c1=O (stereo not given in full)	> 100 µM	> 100 µM	> 100 µM	> 100 µM	> 100 µM	> 100 µM	> 100 µM	> 100 µM	> 100 µM	> 100 µM	> 100 µM	> 100 µM	> 100 µM	> 20 µM	> 20 µM	100 µM	45 µM	58 µM	45 µM	58 µM	EC50 (Human alphaherpesvirus 3 [9]): > 20 µM; MCC [14]: > 100 µM; MCC [15]: > 100 µM; MCC [16]: 100 µM; EC50 (Influenza A virus [17]): > 100 µM; EC50 (Influenza A virus H3N2 [18]): > 100 µM; EC50 (Influenza B virus [19]): > 100 µM
